# Activity calls are given as the source filed them. The calls are words filed in the database; no cut-off is given here.
# Key:
# [1] = Drug uptake in mitochondria of human NCTC-2544 cells at 10 uM after 2 hrs by fluorescence microphotography; format: ADME; settings: nctc-2544, 2 h
# Method in brief: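 NCTC-2544 cells attached in Petri dishes, given compound at 10 μM for 2 h, washed with HBSS. Then 30 min with Rhodamine 123 (mitochondria), LysoTracker RED, CellMask Orange (plasma membrane) or ER-Tracker. Blue compound fluorescence overlaid on probe images by video-confocal microscopy.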
# [2] = tested on: HL-60; assay: Phototoxicity in 2.5 J/cm'2 UV-A irradiated human HL60 cells after 72 hrs by MTT assay; format: functional, cell-based; settings: HL-60, light or radiation study
# Method in brief: (§1)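 HL-60 and Jurkat (8×10³/well, RPMI-1640) and MCF-7, LoVo, NCTC-2544 (5×10³/well; DMEM or Ham's F12) preincubated 18 h at 37 °C, 5% CO₂. Compound in DMSO diluted in HBSS pH 7.2, 30 min at 37 °C, then UV-A at 2.5 or 3.75 J/cm². Medium replaced, 72 h incubation, MTT read-out. IC50 as mean ± SEM of three experiments.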
# [3] = tested on: HL-60; assay: Phototoxicity in 3.75 J/cm'2 UV-A irradiated human HL60 cells after 72 hrs by MTT assay; format: functional, cell-based; settings: HL-60, light or radiation study; method in brief: as §1
# [4] = tested on: Jurkat; assay: Phototoxicity in 3.75 J/cm'2 UV-A irradiated human Jurkat cells after 72 hrs by MTT assay; format: functional, cell-based; settings: light or radiation study
# Method in brief: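 Jurkat cells (8 × 10³/well) in RPMI-1640 with 10% FBS, held 18 h at 37 °C, 5% CO2. Compound stock in DMSO was diluted in HBSS pH 7.2 and added for 30 min at 37 °C. Cells were UV-A irradiated (lamp mainly 365 nm, 4.0 mW/cm²), then returned to medium for 72 h. MTT readout. IC50 is the mean ± SEM of three experiences.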
# [5] = tested on: LoVo; assay: Phototoxicity in 2.5 J/cm'2 UV-A irradiated human LoVo cells after 72 hrs by MTT assay; format: functional, cell-based; settings: light or radiation study; method in brief: as §1
# [6] = Phototoxicity in 3.75 J/cm'2 UV-A irradiated human NCTC-2544 cells after 72 hrs by MTT assay; format: functional, cell-based; settings: NCTC-2544, light or radiation study
# Method in brief: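 Seeded at 5 × 10³ cells/well with 10% FBS: MCF-7 and NCTC-2544 in DMEM, LoVo in Ham's F12. Pre-incubated 18 h at 37 °C, 5% CO2. Compound (DMSO stock diluted in HBSS pH 7.2) was applied for 30 min at 37 °C, then UV-A irradiation (mainly 365 nm, 4.0 mW/cm²). Medium was restored for 72 h before MTT. IC50 is the mean ± SEM of three experiences.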
# [7] = Photodegradation of the compound in DMSO assessed as formation of photoproducts at 20 uM at 1.3 to 14.1 J/cm'2 UV-A irradiation; format: physicochemical
# Method in brief: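 Compound solutions at 20 μM in DMSO exposed to increasing UV-A doses (HPW 125 lamps, mainly 365 nm, 4.0 mW cm⁻²). Absorption spectra recorded after each dose; isosbestic points noted.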
# [8] = tested on: MCF7; assay: Phototoxicity in 2.5 J/cm'2 UV-A irradiated human MCF7 cells assessed as cell viability after 72 hrs by MTT assay in presence of radical scavenger DMTU; format: functional, cell-based
# Method in brief: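 MCF-7 cells given compound plus scavenger in HBSS, 30 min at 37 °C, then UV-A (2.5 J/cm², 365 nm lamp). Medium replaced; viability by MTT after 72 h. Means ± SEM of at least three independent experiments.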
# [9] = tested on: Jurkat; assay: Induction of apoptosis in 3.75 J/cm'2 UV-A irradiated human Jurkat cells assessed as viable cells at 5 uM after 24 hrs by Annexin-V-FITC and propidium iodide based flow cytometry (reference value: 91 %); format: functional; settings: light or radiation study, read-out: Activity
# [10] = tested on: Jurkat; assay: Induction of apoptosis in 3.75 J/cm'2 UV-A irradiated human Jurkat cells assessed as early apoptotic cells at 5 uM after 24 hrs by Annexin-V-FITC and propidium iodide based flow cytometry (reference value: 1.9 %); format: functional
# [11] = tested on: Jurkat; assay: Induction of apoptosis in 3.75 J/cm'2 UV-A irradiated human Jurkat cells assessed as late apoptotic cells at 5 uM after 24 hrs by Annexin-V-FITC and propidium iodide based flow cytometry (reference value: 2.9 %); format: functional
# [12] = tested on: Jurkat; assay: Induction of apoptosis in 3.75 J/cm'2 UV-A irradiated human Jurkat cells assessed as early apoptotic cells at 10 uM after 24 hrs by Annexin-V-FITC and propidium iodide based flow cytometry (reference value: 1.9 %); format: functional
# [13] = tested on: Jurkat; assay: Cell cycle arrest in UV-A irradiated human Jurkat cells assessed as accumulation at G1 phase at 5 uM after 24 hrs by propidium iodide based flow cytometry (reference value: 64.4 %); format: functional
# Method in brief: (§2)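 Exponentially growing Jurkat cells (5×10^5) irradiated with UV-A (365 nm lamp, 2.5 J/cm²) in presence of compound. After 24 h: fixed in ice-cold 70% ethanol, lysed with RNAse A, stained with PI (10 µg/ml), analysed by flow cytometry. Phases calculated on living cells; subG1 is hypodiploid DNA peak.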
# [14] = tested on: Jurkat; assay: Cell cycle arrest in UV-A irradiated human Jurkat cells assessed as accumulation at S phase at 5 uM after 24 hrs by propidium iodide based flow cytometry (reference value: 25.3 %); format: functional; method in brief: as §2
# [15] = tested on: Jurkat; assay: Cell cycle arrest in UV-A irradiated human Jurkat cells assessed as accumulation at G2/M phase at 5 uM after 24 hrs by propidium iodide based flow cytometry (reference value: 10.3 %); format: functional; method in brief: as §2
# [16] = tested on: Jurkat; assay: Cell cycle arrest in UV-A irradiated human Jurkat cells assessed as accumulation at G1 phase at 10 uM after 24 hrs by propidium iodide based flow cytometry (reference value: 64.4 %); format: functional; method in brief: as §2
# [17] = tested on: Jurkat; assay: Cell cycle arrest in UV-A irradiated human Jurkat cells assessed as accumulation at S phase at 10 uM after 24 hrs by propidium iodide based flow cytometry (reference value: 25.3 %); format: functional; method in brief: as §2
# [18] = tested on: Nucleic Acid; assay: Induction of photo-induced DNA damage in Escherichia coli pBR322 DNA at drug:DNA ratio of 1:3 by agarose gel electrophoresis in presence of nitrogen flux; format: nucleic-acid assay
# Method in brief: (§3)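 Supercoiled pBR322 (100 ng) in 10 mM phosphate buffer pH 7.2 irradiated with UV-A (3.75 J/cm²) at [DNA]/[drug] 1/3, with additives, under nitrogen or in deuterated buffer as stated. Aliquots then incubated at 37 °C with Fpg or Endo III. Run on 1% agarose in TAE, 80 V for 2 h, stained with ethidium bromide; Form I/II fractions from band densitometry.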
# [19] = tested on: Nucleic Acid; assay: Induction of photo-induced supercoiled Escherichia coli pBR322 DNA at drug:DNA ratio of 1:3 by agarose gel electrophoresis in presence of glutathione; format: nucleic-acid assay; method in brief: as §3
# [20] = tested on: Nucleic Acid; assay: Induction of photo-induced supercoiled Escherichia coli pBR322 DNA damage at drug:DNA ratio of 1:3 by agarose gel electrophoresis in presence of DABCO; format: nucleic-acid assay; method in brief: as §3
# [21] = tested on: Nucleic Acid; assay: Induction of photo-induced supercoiled Escherichia coli pBR322 DNA damage assessed as single strand break at drug:DNA ratio of 1:3 by agarose gel electrophoresis in presence of D2O buffer; format: nucleic-acid assay; method in brief: as §3
smiles,measurement,setting,value
CCOC(=O)c1c2c(c(C)n1C)-c1c(cc(S(=O)(=O)c3ccccc3)c(=O)n1C)CC2,Drug uptake,[1],Active
same,IC50,[2],1200 nM
same,IC50,[3],900 nM
same,IC50,[4],800 nM
same,IC50,[5],700 nM
same,IC50,[6],1300 nM
same,Stability,[7],Unstable
same,Activity,[8],inactive
same,viability at 5 µM,[9],70.1%
same,Activity,[10],14.4%
same,Activity,[11],11%
same,Activity,[12],23.9%
same,Activity,[13],48.9%
same,Activity,[14],46.9%
same,Activity,[15],4.2%
same,Activity,[16],39.1%
same,Activity,[17],55.6%
same,Activity,[18],inactive
same,Activity,[19],inactive
same,Activity,[20],inactive
same,Activity,[21],Active
